{"source": "ChEMBL document CHEMBL3414568", "about": "“Synthesis and antiproliferative activity of 3-(2-chloroethyl)-5-methyl-6-phenyl-8-(trifluoromethyl)-5,6-dihydropyrazolo[3,4-f][1,2,3,5]tetrazepin-4-(3H)-one” (Eur J Med Chem, 2015)", "key": {"[1]": {"test_system": "WiDr", "assay": "Cytotoxicity against human WiDr cells overexpressing MGMT after 48 hrs by trypan blue staining-based hemocytometric analysis", "format": "functional, cell-based", "outline": "(§1)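 2 × 10⁵ cells per well in 1 mL complete medium treated with various concentrations from freshly prepared DMSO solution (DMSO ≤0.3% v/v final). After 48 h, trypan blue staining and hemocytometer counting of viable cells, expressed as percentage of control proliferation.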"}, "[2]": {"assay": "Induction of apoptosis in human HL60R cells expressing p-glycoprotein after 48 hrs by acridine orange/ethidium bromide staining-based fluorescence microscopic analysis", "format": "functional, cell-based", "outline": "(§2)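 After 48 h exposure to various concentrations, 2 × 10⁵ cells centrifuged (300 × g) and resuspended in acridine orange/ethidium bromide dye mixture. Examined under oil immersion, 100× objective, by fluorescence microscopy. Live cells take up acridine orange (green) and exclude ethidium bromide (red); apoptotic and necrotic cells scored morphologically.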"}, "[3]": {"test_system": "K562", "assay": "Cytotoxicity against human K562 cells expressing Bcr-Abl assessed as growth inhibition after 48 hrs by trypan blue staining-based hemocytometric analysis", "format": "functional", "conditions": "K562, 48 h", "outline": "as §1"}, "[4]": {"assay": "Cytotoxicity against human HL60 cells assessed as growth inhibition after 48 hrs by trypan blue staining-based hemocytometric analysis", "format": "functional", "conditions": "HL-60, 48 h", "outline": "as §1"}, "[5]": {"assay": "Cytotoxicity against human HL60R cells expressing p-glycoprotein assessed as growth inhibition after 48 hrs by trypan blue staining-based hemocytometric analysis", "format": "functional", "outline": "as §1"}, "[6]": {"test_system": "K562", "assay": "Cell cycle arrest in human K562 cells expressing Bcr-Abl assessed as accumulation at G2-M phase at 30 uM after 24 hrs by propidium iodide staining-based flow cytometry (reference value: 12.16 +/- 2.2%)", "format": "functional", "outline": "(§3)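 K562 cells cultured with or without 30 µM compound for 24 h and 48 h. Cells washed once in ice-cold PBS, resuspended at 10⁶/mL in hypotonic propidium iodide solution with nonidet P-40 0.03% (v/v) in 0.1% sodium citrate, 30 min incubation, flow cytometry single-parameter DNA histograms. G0-G1/S/G2-M % calculated on cycling cells only; subG0-G1 % on total cell number.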"}, "[7]": {"test_system": "K562", "assay": "Cell cycle arrest in human K562 cells expressing Bcr-Abl assessed as accumulation at S phase at 30 uM after 48 hrs by propidium iodide staining-based flow cytometry (reference value: 43.19 +/- 7%)", "format": "functional", "outline": "as §3"}, "[8]": {"test_system": "K562", "assay": "Cell cycle arrest in human K562 cells expressing Bcr-Abl assessed as accumulation at G0-G1 phase at 30 uM after 48 hrs by propidium iodide staining-based flow cytometry (reference value: 44.65 +/- 6.8%)", "format": "functional", "outline": "as §3"}, "[9]": {"test_system": "K562", "assay": "Cell cycle arrest in human K562 cells expressing Bcr-Abl assessed as accumulation at subG0-G1 phase at 30 uM after 48 hrs by propidium iodide staining-based flow cytometry (reference value: 3.21 +/- 0.4%)", "format": "functional", "outline": "as §3"}, "[10]": {"test_system": "K562", "assay": "Induction of apoptosis in human K562 cells expressing Bcr-Abl after 48 hrs by acridine orange/ethidium bromide staining-based fluorescence microscopic analysis", "format": "functional, cell-based", "conditions": "K562, 48 h", "outline": "as §2"}, "[11]": {"test_system": "K562", "assay": "Cell cycle arrest in human K562 cells expressing Bcr-Abl assessed as accumulation at subG0-G1 phase at 30 uM after 24 hrs by propidium iodide staining-based flow cytometry (reference value: 3.21 +/- 0.4%)", "format": "functional", "outline": "as §3"}, "[12]": {"test_system": "K562", "assay": "Cell cycle arrest in human K562 cells expressing Bcr-Abl assessed as accumulation at G2-M phase at 30 uM after 48 hrs by propidium iodide staining-based flow cytometry (reference value: 12.16 +/- 2.2%)", "format": "functional", "outline": "as §3"}, "[13]": {"test_system": "HepG2", "assay": "Cytotoxicity against human HepG2 cells assessed as growth inhibition after 48 hrs by trypan blue staining-based hemocytometric analysis", "format": "functional", "conditions": "HepG2, 48 h", "outline": "as §1"}, "[14]": {"test_system": "HL-60", "assay": "Induction of apoptosis in human HL60 cells after 48 hrs by acridine orange/ethidium bromide staining-based fluorescence microscopic analysis", "format": "functional, cell-based", "conditions": "HL-60, 48 h", "outline": "as §2"}, "[15]": {"test_system": "HepG2", "assay": "Induction of apoptosis in human HepG2 cells after 48 hrs by acridine orange/ethidium bromide staining-based fluorescence microscopic analysis", "format": "functional, cell-based", "conditions": "HepG2, 48 h", "outline": "as §2"}, "[16]": {"test_system": "K562", "assay": "Cell cycle arrest in human K562 cells expressing Bcr-Abl assessed as accumulation at S phase at 30 uM after 24 hrs by propidium iodide staining-based flow cytometry (reference value: 43.19 +/- 7%)", "format": "functional", "outline": "as §3"}, "[17]": {"test_system": "K562", "assay": "Cell cycle arrest in human K562 cells expressing Bcr-Abl assessed as accumulation at G0-G1 phase at 30 uM after 24 hrs by propidium iodide staining-based flow cytometry (reference value: 44.65 +/- 6.8%)", "format": "functional", "outline": "as §3"}}, "data": [{"compound": "Cn1nnc2c(C(N)=O)ncn2c1=O", "note": "[TEMOZOLOMIDE]", "values": [{"measurement": "IC50", "setting": "[1]", "result": 1720, "unit": "µM"}]}, {"compound": "CN1N=Nc2c(C(F)(F)F)nn(-c3ccccc3)c2N(C)C1=O", "values": [{"measurement": "AC50", "setting": "[2]", "result": 38, "unit": "µM"}, {"measurement": "GI50", "setting": "[3]", "result": 40, "unit": "µM"}, {"measurement": "GI50", "setting": "[4]", "result": 21, "unit": "µM"}, {"measurement": "GI50", "setting": "[5]", "result": 30, "unit": "µM"}]}, {"compound": "COc1cccc2c1C(=O)c1c(O)c3c(c(O)c1C2=O)C[C@@](O)(C(C)=O)C[C@@H]3O[C@H]1C[C@H](N)[C@H](O)[C@H](C)O1", "note": "[DAUNORUBICIN]", "values": [{"measurement": "GI50", "setting": "[4]", "result": 0.1, "unit": "µM"}, {"measurement": "GI50", "setting": "[5]", "result": 38, "unit": "µM"}]}, {"compound": "COc1cc([C@@H]2c3cc4c(cc3[C@@H](O[C@@H]3O[C@@H]5CO[C@@H](C)O[C@H]5[C@H](O)[C@H]3O)[C@H]3COC(=O)[C@H]23)OCO4)cc(OC)c1O", "note": "[ETOPOSIDE]", "values": [{"measurement": "GI50", "setting": "[4]", "result": 0.4, "unit": "µM"}, {"measurement": "GI50", "setting": "[5]", "result": "> 400", "unit": "µM"}]}, {"compound": "CN1C(=O)N(CCCl)N=Nc2c(C(F)(F)F)nn(-c3ccccc3)c21", "values": [{"measurement": "Activity", "setting": "[6]", "result": 12.45, "unit": "%"}, {"measurement": "AC50", "setting": "[2]", "result": 22, "unit": "µM"}, {"measurement": "Activity", "setting": "[7]", "result": 44.24, "unit": "%"}, {"measurement": "Activity", "setting": "[8]", "result": 40.97, "unit": "%"}, {"measurement": "Activity", "setting": "[9]", "result": 38.35, "unit": "%"}, {"measurement": "AC50", "setting": "[10]", "result": 37, "unit": "µM"}, {"measurement": "IC50", "setting": "[1]", "result": 2.3, "unit": "µM"}, {"measurement": "Activity", "setting": "[11]", "result": 15, "unit": "%"}, {"measurement": "Activity", "setting": "[12]", "result": 14.79, "unit": "%"}, {"measurement": "GI50", "setting": "[13]", "result": 26, "unit": "µM"}, {"measurement": "AC50", "setting": "[14]", "result": 19, "unit": "µM"}, {"measurement": "AC50", "setting": "[15]", "result": 43, "unit": "µM"}, {"measurement": "Activity", "setting": "[16]", "result": 43.59, "unit": "%"}, {"measurement": "GI50", "setting": "[3]", "result": 18, "unit": "µM"}, {"measurement": "GI50", "setting": "[4]", "result": 9, "unit": "µM"}, {"measurement": "Activity", "setting": "[17]", "result": 43.96, "unit": "%"}, {"measurement": "GI50", "setting": "[5]", "result": 14, "unit": "µM"}]}]}
